According to ChEMBL document CHEMBL3621200, “Toward the discovery of dual HCMV-VZV inhibitors: Synthesis, structure activity relationship analysis, and cytotoxicity studies of long chained 2-uracil-3-yl-N-(4-phenoxyphenyl)acetamides” (Bioorg Med Chem, 2015):
Calls of active or inactive are those of the source. No cut-off for these calls is given here.

Tests used:
[1] = test system: Influenza A virus H3N2; test: Antiviral activity against Influenza A virus H3N2; type: functional, organism-based
Procedure, shortened: (§1)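 Confluent cell monolayers (HEL, Vero, HeLa or MDCK) in 96-well plates were infected with 100 CCID50 of virus in the presence of varying compound concentrations. Cytopathicity was scored once it reached completion in untreated infected controls.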

[2] = test system: Human betaherpesvirus 5; test: Antiviral activity against human cytomegalovirus AD169 infected in HEL cells assessed as reduction in viral plaque formation; type: functional, organism-based; details: Human betaherpesvirus 5, AD169, HEL
Procedure, shortened: (§2)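 Confluent HEL fibroblasts were infected with 100 PFU of HCMV in the presence of varying compound concentrations. Plaques were counted once plaque formation was complete in untreated infected controls.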

[3] = Cytotoxicity against Varicella zoster virus infected HEL cells assessed as alteration of cell morphology incubated for 3 days by microscopy; type: cell-based; details: human, HEL cells infected with Varicella zoster virus
Procedure, shortened: (§3)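 Cytotoxicity was given as the minimum cytotoxic concentration (MCC): the compound concentration causing a microscopically detectable change in HEL cell morphology.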

[4] = test system: Human herpesvirus 2 strain G; test: Antiviral activity against HSV2 G Lyons; type: functional, organism-based
[5] = test system: Vaccinia virus; test: Antiviral activity against Vaccinia virus Lederle; type: functional, organism-based; details: Orthopoxvirus vaccinia; procedure, shortened: as §1
[6] = test system: Sindbis virus; test: Antiviral activity against Sindbis virus; type: functional, organism-based
[7] = test system: Human immunodeficiency virus 2; test: Antiviral activity against HIV2 ROD infected in human CEM cells assessed as reduction in virus- induced cytopathicity incubated for 4 to 5 days by microscopy based virus syncytium formation assay; type: functional, organism-based; details: ISOLATE ROD, CCRF-CEM
Procedure, shortened: (§4)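 CEM cells at ~3 × 10^5 cells/mL, infected with 100 CCID50 of HIV per mL in the presence of compound dilutions. Incubated 4–5 days at 37 °C in humidified CO2. Syncytium (giant cell) formation scored by microscopy.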

[8] = test system: Punta Toro virus; test: Antiviral activity against Punta Toro virus; type: functional, organism-based
[9] = test system: Mammalian orthoreovirus 1; test: Antiviral activity against Reovirus 1; type: functional
[10] = test system: Human respirovirus 3; test: Antiviral activity against Parainfluenza 3 virus; type: functional, organism-based
[11] = test system: Human betaherpesvirus 5; test: Antiviral activity against human cytomegalovirus Davis infected in HEL cells assessed as reduction in viral plaque formation; type: functional, organism-based; details: Human betaherpesvirus 5, Davis; procedure, shortened: as §2
[12] = test system: Influenza A virus; test: Antiviral activity against Influenza A virus H1N1; type: functional, organism-based; procedure, shortened: as §1
[13] = test system: Influenza B virus; test: Antiviral activity against Influenza B virus; type: functional, organism-based; procedure, shortened: as §1
[14] = test system: Human alphaherpesvirus 1; test: Antiviral activity against HSV1 KOS; type: functional, organism-based
Procedure, shortened: (§5)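 Confluent cell monolayers in 96-well plates were inoculated with 100 CCID50 of virus together with varying compound concentrations. Cytopathicity was scored once it reached completion in untreated infected controls.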

[15] = test system: Human alphaherpesvirus 2; test: Antiviral activity against HSV2 Lyons; type: functional, organism-based; procedure, shortened: as §5
[16] = test system: Human immunodeficiency virus 1; test: Antiviral activity against HIV1 3B infected in human CEM cells assessed as reduction in virus- induced cytopathicity incubated for 4 to 5 days by microscopy based virus syncytium formation assay; type: functional, organism-based; details: CCRF-CEM; procedure, shortened: as §4
[17] = test system: HEL; test: Cytotoxicity against human cytomegalovirus infected HEL cells assessed as cell growth inhibition incubated for 3 days by coulter counter method; type: cell-based; details: 72 h
Procedure, shortened: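 HEL cells were seeded at 5 × 10^3 cells/well and left to adhere and proliferate for 24 h, then compound-containing medium was added. After 3 days at 37 °C, cells were counted with a Coulter counter.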

[18] = test system: Feline coronavirus; test: Antiviral activity against Feline coronavirus; type: functional, organism-based
[19] = test system: Vesicular stomatitis virus; test: Antiviral activity against Vesicular stomatitis virus; type: functional, organism-based; procedure, shortened: as §1
[20] = Cytotoxicity against human cytomegalovirus infected HEL cells assessed as alteration of cell morphology incubated for 3 days by microscopy; type: cell-based; details: HEL cells infected with human cytomegalovirus; procedure, shortened: as §3
[21] = test system: Coxsackievirus B4; test: Antiviral activity against Human coxsackievirus B4; type: functional, organism-based

Compound	inhibition [1]	EC50 [2] [µM]	MCC at 72 h [3] [µM]	inhibition [4]	inhibition [5]	inhibition [6]	inhibition [7]	inhibition [8]	inhibition [9]	inhibition [10]	EC50 [11] [µM]	inhibition [12]	inhibition [13]	inhibition [14]	inhibition [15]	inhibition [16]	inhibition [18]	inhibition [19]	MCC at 72 h [20] [µM]	inhibition [21]	further results
N#Cc1ccc(OCCCCCn2ccc(=O)n(CC(=O)Nc3ccc(Oc4ccccc4)cc3)c2=O)cc1	inactive	0.53	> 100	inactive	inactive	inactive	inactive	inactive	inactive	inactive	0.44	inactive	inactive	inactive	inactive	inactive	inactive	inactive	≥ 4	inactive	CC50 [17]: 4.9 µM
O=C(Cn1c(=O)ccn(CCCCOCc2ccc(Br)cc2)c1=O)Nc1ccc(Oc2ccccc2)cc1	inactive	1.8	> 100	inactive	inactive	inactive	inactive	inactive	inactive	inactive	≥ 1.2	inactive	inactive	inactive	inactive	inactive	inactive	inactive	≥ 4	inactive	CC50 [17]: 4.8 µM
O=C(Cn1c(=O)ccn(CCCCCOc2ccc(Br)cc2)c1=O)Nc1ccc(Cc2ccccc2)cc1	inactive	0.44	≥ 4	inactive	inactive	inactive	inactive	inactive	inactive	inactive	0.57	inactive	inactive	inactive	inactive	inactive	inactive	inactive	4	inactive	CC50 [17]: 8.7 µM
O=C(Cn1c(=O)ccn(CCCCCOc2ccc(Br)cc2)c1=O)Nc1ccc(OCc2ccccc2)cc1	inactive	> 20	≥ 20	inactive	inactive	inactive	inactive	inactive	inactive	inactive	4	inactive	inactive	inactive	inactive	inactive	inactive	inactive	≥ 20	inactive	–
O=C(Cn1c(=O)ccn(Cc2ccc(Oc3ccc(Br)cc3)cc2)c1=O)Nc1ccc(Oc2ccccc2)cc1	inactive	> 0.8	20	inactive	inactive	inactive	inactive	inactive	inactive	inactive	> 0.8	inactive	inactive	inactive	inactive	inactive	inactive	inactive	4	inactive	–
O=C(Cn1c(=O)ccn(CCCCCOc2ccc(Br)cc2)c1=O)Nc1ccccc1	inactive	> 4	≥ 20	inactive	inactive	inactive	inactive	inactive	inactive	inactive	> 4	inactive	inactive	inactive	inactive	inactive	inactive	inactive	20	inactive	–
O=C(Cn1c(=O)c(I)cn(CCCCCOc2ccc(Br)cc2)c1=O)Nc1ccc(Oc2ccccc2)cc1	inactive	> 20	> 100	inactive	inactive	inactive	inactive	inactive	inactive	inactive	> 20	inactive	inactive	inactive	inactive	inactive	inactive	inactive	100	inactive	–
Nc1ccn(C[C@@H](CO)OCP(=O)(O)O)c(=O)n1 [CIDOFOVIR]	–	–	–	–	–	–	–	–	–	–	0.84	–	–	–	–	–	–	–	> 300	–	CC50 [17]: ≥ 208 µM
O=C(Cn1c(=O)ccn(CCCCCOc2ccc(-c3ccccc3)cc2)c1=O)Nc1ccc(Oc2ccccc2)cc1	inactive	0.51	100	inactive	inactive	inactive	inactive	inactive	inactive	inactive	1.04	inactive	inactive	inactive	inactive	inactive	inactive	inactive	20	inactive	CC50 [17]: 2.8 µM
Nc1nc(O)c2ncn(COC(CO)CO)c2n1 [GANCICLOVIR]	–	–	–	–	–	–	–	–	–	–	–	–	–	–	–	–	–	–	> 350	–	CC50 [17]: ≥ 319 µM
O=C(Cn1c(=O)ccn(CCCCCCc2ccccc2)c1=O)Nc1ccc(Oc2ccccc2)cc1	inactive	> 20	> 100	inactive	inactive	inactive	inactive	inactive	inactive	inactive	> 20	inactive	inactive	inactive	inactive	inactive	inactive	inactive	100	inactive	–
O=C(Cn1c(=O)ccn(COCCOCc2ccc(Br)cc2)c1=O)Nc1ccc(Oc2ccccc2)cc1	inactive	> 20	> 100	inactive	inactive	inactive	inactive	inactive	inactive	inactive	> 20	inactive	inactive	inactive	inactive	inactive	inactive	inactive	100	inactive	–
